According to ChEMBL document CHEMBL1136741, “Role of the glycopeptide framework in the antibacterial activity of hydrophobic derivatives of glycopeptide antibiotics” (2003):
Converted amounts (≈) assume the structure as drawn.

Columns and labels:
Enterococcus faecium [1] = assay: Antibacterial activity against glycopeptide resistant Enterococcus faecium 569 strain; format: functional
In short: (§1)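 MIC by broth microdilution in Mueller Hinton broth following NCCLS procedures. Compounds were dissolved in 10% DMSO in water, then diluted in broth. Final DMSO was 1.28% at 128 µg/mL antibiotic down to 0.0013% at 0.13 µg/mL. Repeat determinations were usually identical and always within 2-fold.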

Enterococcus faecium [2] = assay: Antibacterial activity against glycopeptide susceptible Enterococcus faecium 568 strain; format: functional
In short: (§2)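 MIC by broth microdilution in Mueller Hinton broth following NCCLS procedures. Compounds dissolved in 10% DMSO in water, then diluted in broth; test range 128 to 0.13 µg/mL, final DMSO 1.28% to 0.0013% accordingly. Repeat determinations usually identical and always within 2-fold. Strain 533 is a clinical isolate; strain 602 is a clinical S. haemoliticus isolate.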

Enterococcus faecalis [3] = assay: Antibacterial activity against glycopeptide resistant Enterococcus faecalis 560 strain; format: functional; in short: as §1
Enterococcus faecalis [4] = assay: Antibacterial activity against glycopeptide susceptible Enterococcus faecalis 559 strain; format: functional; in short: as §2
Staphylococcus aureus [5] = assay: Antibacterial activity against glycopeptide intermediate resistant Staphylococcus aureus 3797 strain; format: functional; in short: as §1
Staphylococcus aureus [6] = assay: Antibacterial activity against glycopeptide intermediate resistant Staphylococcus aureus 3798 strain; format: functional; in short: as §1
[7] = system: Staphylococcus epidermidis; assay: Antibacterial activity against Staphylococcus epidermis 533 strain; format: functional
[8] = system: Staphylococcus haemolyticus; assay: Antibacterial activity against Staphylococcus haemolyticus 602 strain

Row | Compound | MIC (Enterococcus faecium [1]) [µg/mL] | MIC (Enterococcus faecium [2]) [µg/mL] | MIC (Enterococcus faecalis [3]) [µg/mL] | MIC (Enterococcus faecalis [4]) [µg/mL] | MIC (Staphylococcus aureus [5]) [µg/mL] | MIC (Staphylococcus aureus [6]) [µg/mL] | MIC [7] [µg/mL] | MIC [8] [µg/mL]
1 | CCCCCCCCCCNC(=O)[C@H]1NC(=O)[C@H]2NC(=O)[C@H](NC(=O)[C@@H]3NC(=O)[C@H](CC(N)=O)NC(=O)[C@H](NC(=O)[C@@H](CC(C)C)NC)[C@H](O)c4ccc(c(Cl)c4)Oc4cc3cc(c4O[C@@H]3O[C@H](CO)[C@@H](O)[C@H](O)[C@H]3O[C@H]3C[C@](C)(N)C(O)[C@H](C)O3)Oc3ccc(cc3Cl)[C@H]2O)c2ccc(O)c(c2)-c2c(O)cc(O)cc21 (some centres not stated) | 8 (≈ 5.04 µM) | 0.5 (≈ 0.315 µM) | 8 (≈ 5.04 µM) | 0.5 (≈ 0.315 µM) | 1 (≈ 0.63 µM) | 1 (≈ 0.63 µM) | 0.5 (≈ 0.315 µM) | 1 (≈ 0.63 µM)
2 | CCCCCCCCCCNC(=O)[C@H]1NC(=O)[C@H]2NC(=O)[C@H](NC(=O)[C@@H]3NC(=O)[C@H]4NC(=O)[C@@H](Cc5ccc(c(Cl)c5)Oc5cc3cc(c5O)Oc3ccc(cc3Cl)[C@H]2O)NC(=O)[C@H](N)c2ccc(O)c(c2)Oc2cc(O)cc4c2)c2ccc(O)c(c2)-c2c(O)cc(O)cc21 | 4 (≈ 2.99 µM) | 0.25 (≈ 0.187 µM) | 4 (≈ 2.99 µM) | 0.5 (≈ 0.374 µM) | 1 (≈ 0.747 µM) | 1 (≈ 0.747 µM) | 0.13 (≈ 0.0971 µM) | 0.5 (≈ 0.374 µM)
3 | CC(=O)N[C@@H]1[C@H](O[C@@H]2c3ccc(c(Cl)c3)Oc3cc(cc(Oc4ccc(C[C@@H](N)CO)cc4Cl)c3O)[C@@H](N)C(=O)N[C@H]3C(=O)N[C@@H]2C(=O)N[C@H](C(=O)O)c2cc(O)cc(O[C@H]4O[C@H](CO)[C@@H](O)[C@@H](O)[C@@H]4O)c2-c2cc3ccc2O)O[C@@H](CO)[C@@H](O)[C@@H]1O | > 128 | 32 (≈ 25.5 µM) | > 128 | 64 (≈ 51 µM) | > 64 | > 64 | 64 (≈ 51 µM) | 64 (≈ 51 µM)
4 | N[C@H]1C(=O)N[C@@H]2Cc3ccc(c(Cl)c3)Oc3cc4cc(c3O)Oc3ccc(cc3Cl)[C@@H](O)[C@@H]3NC(=O)[C@H](NC(=O)[C@@H]4NC(=O)[C@@H](NC2=O)c2cc(O)cc(c2)Oc2cc1ccc2O)c1ccc(O)c(c1)-c1c(O)cc(O)cc1[C@@H](C(=O)NCc1ccc(-c2ccc(Cl)cc2)cc1)NC3=O | 4 (≈ 2.86 µM) | 0.25 (≈ 0.179 µM) | 8 (≈ 5.72 µM) | 0.25 (≈ 0.179 µM) | 1 (≈ 0.715 µM) | 1 (≈ 0.715 µM) | 0.13 (≈ 0.0929 µM) | 0.13 (≈ 0.0929 µM)
5 | NC(=O)C[C@@H]1NC(=O)[C@H](N)[C@H](O)c2ccc(c(Cl)c2)Oc2cc3cc(c2O)Oc2ccc(cc2)[C@@H](O)[C@@H]2NC(=O)[C@H](NC(=O)[C@@H]3NC1=O)c1ccc(O)c(c1)-c1c(O)cc(O)cc1[C@@H](C(=O)O)NC2=O |  | > 128 |  | > 128 | > 128 | > 128 | > 128 | > 128
6 | C[C@@H]1O[C@@H](O[C@H]2[C@H](Oc3c4cc5cc3Oc3ccc(cc3Cl)[C@@H](O)[C@@H](N)C(=O)N[C@@H](CC(N)=O)C(=O)N[C@H]5C(=O)N[C@H]3C(=O)N[C@H](C(=O)N[C@H](C(=O)NCc5ccc(-c6ccc(Cl)cc6)cc5)c5cc(O)cc(O)c5-c5cc3ccc5O)[C@H](O[C@H]3C[C@](C)(N)[C@@H](O)[C@H](C)O3)c3ccc(cc3)O4)O[C@H](CO)[C@@H](O)[C@@H]2O)C[C@](C)(N)[C@H]1O | 2 (≈ 1.23 µM) | 4 (≈ 2.45 µM) | 4 (≈ 2.45 µM) | 4 (≈ 2.45 µM) | 8 (≈ 4.91 µM) | 8 (≈ 4.91 µM) | 4 (≈ 2.45 µM) | 4 (≈ 2.45 µM)
7 | CCCCCCCCCCNC(=O)[C@H]1NC(=O)[C@H]2NC(=O)[C@H](NC(=O)[C@H](N)c3cc(Oc4ccc(C[C@@H](N)CO)cc4Cl)c(O)c(c3)Oc3ccc(cc3Cl)[C@H]2O[C@@H]2O[C@@H](CO)[C@@H](O)[C@H](O)[C@@H]2NC(C)=O)c2ccc(O)c(c2)-c2c(O[C@H]3O[C@H](CO)[C@@H](O)[C@@H](O)[C@@H]3O)cc(O)cc21 | 16 (≈ 11.5 µM) | 16 (≈ 11.5 µM) | 64 (≈ 45.9 µM) | 16 (≈ 11.5 µM) | 32 (≈ 22.9 µM) | 16 (≈ 11.5 µM) | 16 (≈ 11.5 µM) | 32 (≈ 22.9 µM)
8 | CCCCCCCCCCNC(=O)[C@H]1NC(=O)[C@H]2NC(=O)[C@H](NC(=O)[C@@H]3NC(=O)[C@H](CC(N)=O)NC(=O)[C@H](NC(=O)[C@@H](CC(C)C)NC)[C@H](O)c4ccc(c(Cl)c4)Oc4cc3cc(c4O)Oc3ccc(cc3)[C@H]2O)c2ccc(O)c(c2)-c2c(O)cc(O)cc21 | 4 (≈ 3.2 µM) | 4 (≈ 3.2 µM) | 4 (≈ 3.2 µM) | 4 (≈ 3.2 µM) | 4 (≈ 3.2 µM) | 4 (≈ 3.2 µM) | 4 (≈ 3.2 µM) | 4 (≈ 3.2 µM)
